Data published in publication PMC5905822 (International Journal of Nanomedicine, 2018).

How the values were obtained:
human liver microsomes = conditions: cited from earlier work
rat liver microsomes = conditions: cited from earlier work
[1] = Plasma pharmacokinetics in rats after intravenous injection; format: in vivo, Sprague Dawley (SD) rats
Summary of the method: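 Male SD rats (220–250 g), fasted overnight and randomized (n=6/group), got 6 mg/kg iv of free or lipid-carrier-formulated ester. An automated collector drew blood at 2–300 min, with saline volume replacement. Plasma was prepared cold and stored at −80°C, then extracted with ice-cold acetonitrile plus internal standard, dried under nitrogen and reconstituted in methanol. LC-MS measured the parent ester and its hydrolysed metabolite.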

For `CC1(C)C2CCC1(C)C(OC(=O)C(O)Cc1ccc(O)c(O)c1)C2` (stereo not shown) [DBZ, 1,7,7-trimethylbicyclo[2.2.1]heptan-2-yl 3-[3,4-dihydroxyphenyl]-2-hydroxy-propanoate], the “Metabolism by the liver microsomal enzymes” value (human liver microsomes) is listed as “metabolized quickly”, the “Metabolism by the liver microsomal enzymes” value (rat liver microsomes) is listed as “metabolized quickly” and the “MRT0–∞ of plasma DBZ” value ([1]; analyte DBZ, rats, intravenous, 6 mg/kg) is listed as 0.149±0.015 H. For the same compound, the “Elimination from the blood circulation after injection” value ([1]; preliminary pharmacokinetic studies in rats) was “eliminated quickly”.
